This passage reports MIC and IC50 results from ChEMBL document CHEMBL3407339, “A novel series of thiazolyl-pyrazoline derivatives: synthesis and evaluation of antifungal activity, cytotoxicity and genotoxicity” (Eur J Med Chem, 2015).

Usually MIC stands for the lowest concentration that inhibits growth of the organism. High values mean weaker potency, low ones greater potency. By IC50 is commonly meant the midpoint of a concentration-inhibition curve. High values mean weaker potency, low ones greater potency.

Values after ≈ are worked out from the molar mass of the structure shown.

The test system of one assay is Nakaseomyces glabratus. In words: Antifungal activity against Candida glabrata clinical isolate after 48 hrs by broth microdilution assay. The format is functional. The method in brief: (§1)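 Broth microdilution of DMSO stocks serially diluted in sterile water (4 to 0.0039 mg/mL). Yeasts grown on SDA at 37 °C for 24 h, suspended in double-strength PDB at 10⁵ spores/mL. Incubated at 37 °C for 48 h, then sprayed with 0.5% aqueous TTC. MIC = lowest concentration inhibiting visible growth. Ketoconazole reference.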
A general note: Dilution methods test growth across graded concentrations, often in twofold steps.

The subject of a further assay is Candida albicans. In words: Antifungal activity against Candida albicans ATCC 90028 after 48 hrs by broth microdilution assay. The format is functional. The conditions noted are these: ATCC 90028, 48 h. The method in brief:
as §1

The subject of another assay is Candida tropicalis. The assay can be described thus: Antifungal activity against Candida tropicalis NRLL Y 12968 after 48 hrs by broth microdilution assay. The format is functional. The conditions noted are these: NRLL Y 12968, 48 h. In outline:
as §1

Another assay relates to Pichia kudriavzevii. In words: Antifungal activity against Candida krusei NRLL Y 7179 after 48 hrs by broth microdilution assay. The format is functional. The conditions noted are these: NRLL Y 7179, 48 h. In outline:
as §1

The test system of the next assay is [Candida] zeylanoides. In words: Antifungal activity against Candida zeylanoides NRLL Y 1774 after 48 hrs by broth microdilution assay. The format is functional. The conditions noted are these: Dujonia zeylanoides, NRLL Y 1774, 48 h. The method in brief:
as §1

A further assay concerns Candida parapsilosis. The assay can be described thus: Antifungal activity against Candida parapsilosis NRLL Y 12696 after 48 hrs by broth microdilution assay. The conditions noted are these: Lodderomyces parapsilosis, NRLL Y 12696, 48 h. The format is functional. In outline:
as §1

For the next assay, the system named is Aspergillus flavus. In words: Antifungal activity against Aspergillus flavus NRRL 980 after 72 hrs by broth microdilution assay. The conditions noted are these: NRRL 980, 72 h. The format is functional. The method in brief:
(§2)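 Compounds dissolved in DMSO, diluted in sterile distilled water from 4 to 0.0039 mg/mL. Molds grown on PDA at 25 °C for 5 days, suspended in double-strength PDB at 10⁵ spores/mL. Incubated at 25 °C for 72 h; mycelial growth read under stereo microscope. MIC = lowest concentration inhibiting visible growth. Ketoconazole reference.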

The test system of the next assay is Aspergillus niger. The assay can be described thus: Antifungal activity against Aspergillus niger ATCC 1094 after 72 hrs by broth microdilution assay. The format is functional. The conditions noted are these: ATCC 1094, 72 h. In outline:
as §2

The next assay has as its system Aspergillus parasiticus. In words: Antifungal activity against Aspergillus parasiticus NRRL 465 after 72 hrs by broth microdilution assay. The format is functional. The conditions noted are these: NRRL 465, 72 h. In outline: as §2
A further assay relates to Fusarium solani. The assay can be described thus: Antifungal activity against Fusarium solani NRRL 13414 after 72 hrs by broth microdilution assay. The format is functional. The conditions noted are these: NRRL 13414, 72 h. In outline:
as §2

In the next assay the test system is A549. In words: Antiproliferative activity against human A549 cells after 24 hrs by XTT assay. The format is functional, cell-based. The conditions noted are these: A549, 24 h. In outline: (§3)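 A549 cells in RPMI and NIH/3T3 cells in DMEM, each with fetal calf serum, antibiotics and 7.5% NaHCO₃, at 37 °C, 5% CO₂. Seeded at 20,000 cells/well, 24 h, then compounds added in medium at 500–3.9 doses (final DMSO <0.1%) for 24 h. XTT read after 3 h at 480 nm (ref 680 nm). IC₅₀ by non-linear regression; triplicates; cisplatin control.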

Assay [1] is described as follows: Cytotoxicity against mouse NIH/3T3 cells after 24 hrs by XTT assay. The format is cell-based. The conditions noted are these: NIH3T3, 24 h. In outline:
as §3
On the technique in general: Formazan colour is commonly taken as a measure of viable cells.

As to `Cc1ccc(-c2csc(N3N=C(c4ccc(C)s4)CC3c3ccc(F)cc3)n2)cc1` (centres undefined), the MIC against Nakaseomyces glabratus was found to be 250 µg/mL (≈ 577 µM); against Candida albicans it was 500 µg/mL (≈ 1150 µM); against Candida tropicalis, 500 µg/mL (≈ 1150 µM); against Pichia kudriavzevii, 500 µg/mL (≈ 1150 µM); in assay [Candida] zeylanoides it was 500 µg/mL (≈ 1150 µM); in the assay with Candida parapsilosis, 500 µg/mL (≈ 1150 µM). The minimum inhibitory concentration (MIC) against Aspergillus flavus, in the assay on Aspergillus niger, in the assay with Aspergillus parasiticus and in the assay with Fusarium solani was 250 µg/mL (≈ 577 µM) each time. Moreover, the half-inhibitory concentration (IC50) (in the assay on A549; in [1]) was more than 500 µg/mL each time.
On to `Cc1ccc(C2=NN(c3nc(-c4ccc(Cl)cc4)cs3)C(c3ccc(F)cc3)C2)s1` (centres undefined), for which the minimum inhibitory concentration (MIC) with Nakaseomyces glabratus was determined as 125 µg/mL (≈ 275 µM); with Candida albicans it was 250 µg/mL (≈ 551 µM); against Candida tropicalis it was 250 µg/mL (≈ 551 µM); against Pichia kudriavzevii, 250 µg/mL (≈ 551 µM); in assay [Candida] zeylanoides, 250 µg/mL (≈ 551 µM); against Candida parapsilosis it was 250 µg/mL (≈ 551 µM). Moreover, the MIC in the assay on Aspergillus flavus, in the assay on Aspergillus niger, against Aspergillus parasiticus and against Fusarium solani was 250 µg/mL (≈ 551 µM) each time. The 50% inhibitory concentration (IC50) (with A549; in assay [1]) was more than 500 µg/mL throughout.
Regarding `Cc1ccc(-c2csc(N3N=C(c4ccc(Cl)s4)CC3c3ccc(F)cc3)n2)cc1` (centres undefined), the minimal inhibitory concentration (MIC) turned out to be 125 µg/mL (≈ 275 µM) in the assay with Nakaseomyces glabratus; 250 µg/mL (≈ 551 µM) with Candida albicans; 250 µg/mL (≈ 551 µM) against Candida tropicalis; 250 µg/mL (≈ 551 µM) in the assay on Pichia kudriavzevii; 250 µg/mL (≈ 551 µM) in assay [Candida] zeylanoides; 250 µg/mL (≈ 551 µM) against Candida parapsilosis. Further, the MIC in the assay on Aspergillus flavus, against Aspergillus niger, in the assay with Aspergillus parasiticus and against Fusarium solani was 250 µg/mL (≈ 551 µM) each time. Further, the IC50 (in the assay with A549; in assay [1]) was more than 500 µg/mL throughout.
`O=[N+]([O-])c1ccc(-c2csc(N3N=C(c4ccc(Cl)s4)CC3c3ccc(F)cc3)n2)cc1` (centres undefined): the MIC is 125 µg/mL (≈ 258 µM) with Nakaseomyces glabratus; 250 µg/mL (≈ 516 µM) with Candida albicans; 250 µg/mL (≈ 516 µM) with Candida tropicalis; 250 µg/mL (≈ 516 µM) with Pichia kudriavzevii; 250 µg/mL (≈ 516 µM) in [Candida] zeylanoides; 250 µg/mL (≈ 516 µM) in the assay with Candida parapsilosis. Besides, the minimum inhibitory concentration (MIC) in the assay on Aspergillus flavus, against Aspergillus niger, against Aspergillus parasiticus and against Fusarium solani was 250 µg/mL (≈ 516 µM) in each case. Further, the IC50 (in the assay on A549; in assay [1]) was more than 500 µg/mL each time.
As to `CC(=O)N1CCN(c2ccc(OCC3COC(Cn4ccnc4)(c4ccc(Cl)cc4Cl)O3)cc2)CC1` (centres undefined) [KETOCONAZOLE], the minimum inhibitory concentration (MIC) in the assay with Nakaseomyces glabratus came to 62.5 µg/mL (≈ 118 µM); against Candida albicans, 62.5 µg/mL (≈ 118 µM); with Candida tropicalis it was 125 µg/mL (≈ 235 µM); against Pichia kudriavzevii, 125 µg/mL (≈ 235 µM); in assay [Candida] zeylanoides, 250 µg/mL (≈ 470 µM); against Candida parapsilosis it was 15.6 µg/mL (≈ 29.4 µM). The MIC against Aspergillus flavus was 15.6 µg/mL (≈ 29.4 µM); against Aspergillus niger, 31.2 µg/mL (≈ 58.8 µM); against Aspergillus parasiticus, 7.81 µg/mL (≈ 14.7 µM); against Fusarium solani, 62.5 µg/mL (≈ 118 µM).
With `N#Cc1ccc(-c2csc(N3N=C(c4ccc(Cl)s4)CC3c3ccc(F)cc3)n2)cc1` (centres undefined), the MIC in the assay with Nakaseomyces glabratus was found to be 125 µg/mL (≈ 269 µM); in the assay on Candida albicans it was 250 µg/mL (≈ 538 µM); against Candida tropicalis, 250 µg/mL (≈ 538 µM); in the assay on Pichia kudriavzevii, 250 µg/mL (≈ 538 µM); in assay [Candida] zeylanoides, 250 µg/mL (≈ 538 µM); in the assay with Candida parapsilosis it was 250 µg/mL (≈ 538 µM). Moreover, the minimum inhibitory concentration (MIC) against Aspergillus flavus, in the assay with Aspergillus niger, in the assay on Aspergillus parasiticus and in the assay on Fusarium solani was 250 µg/mL (≈ 538 µM) each time. Further, the IC50 (with A549; in [1]) was more than 500 µg/mL each time.
On to `COc1ccc(-c2csc(N3N=C(c4ccc(Cl)s4)CC3c3ccc(F)cc3)n2)cc1` (centres undefined), for which the MIC was found to be 125 µg/mL (≈ 266 µM) against Nakaseomyces glabratus; 250 µg/mL (≈ 532 µM) with Candida albicans; 250 µg/mL (≈ 532 µM) in the assay with Candida tropicalis; 250 µg/mL (≈ 532 µM) against Pichia kudriavzevii; 250 µg/mL (≈ 532 µM) in [Candida] zeylanoides; 250 µg/mL (≈ 532 µM) in the assay with Candida parapsilosis. For the same compound, the MIC against Aspergillus flavus, in the assay with Aspergillus niger, in the assay on Aspergillus parasiticus and against Fusarium solani was 250 µg/mL (≈ 532 µM) throughout. Also, the IC50 is more than 500 µg/mL in the assay with A549 and 103 µg/mL (≈ 219 µM) in assay [1].
Take `Cc1ccc(C2=NN(c3nc(-c4ccc(Br)cc4)cs3)C(c3ccc(F)cc3)C2)s1` (centres undefined): the MIC in the assay with Nakaseomyces glabratus is 125 µg/mL (≈ 251 µM); against Candida albicans, 250 µg/mL (≈ 502 µM); in the assay with Candida tropicalis it was 250 µg/mL (≈ 502 µM); against Pichia kudriavzevii, 250 µg/mL (≈ 502 µM); in assay [Candida] zeylanoides it was 250 µg/mL (≈ 502 µM); in the assay on Candida parapsilosis, 250 µg/mL (≈ 502 µM). In addition, the minimum inhibitory concentration (MIC) in the assay on Aspergillus flavus, in the assay on Aspergillus niger, in the assay with Aspergillus parasiticus and against Fusarium solani was 250 µg/mL (≈ 502 µM) in each case. The half-maximal inhibitory concentration (IC50) (in the assay on A549; in assay [1]) was more than 500 µg/mL in each case.
